Screening data deposited in PubChem by The Scripps Research Institute Molecular Screening Center.
Most compounds without a hit are left out; they make up all but 0.99% or so of the library.
Fam108B inh: Fam108B inhibition, counter-screen for RBBP9 inhibitors | recombinant Fam108B, FP-Rh probe fluorescence polarization | inhibition, % at 9.51 µM | actives 0.33% (n = 300,000) | AID 1947;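 active = inhibition above the screen mean inhibition plus 3 SD, computed separately per campaign, cut at about 18% in these data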;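 also: inhibitors lower polarization as less probe binds the enzyme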
LYPLA2 inh: counter-screen for PME1 inhibitors: inhibitors of human LYPLA2; recombinant LYPLA2, FP-Rh probe fluorescence polarization; actives 0.38% (n = 320,000); O95372; AID 2177; inhibition, % at 5.9 µM;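 active = inhibition above the screen-wide mean plus 3 SD, limit set per campaign, cut at about 26% in these data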
Target sequence (O95372 whole entry, looked up): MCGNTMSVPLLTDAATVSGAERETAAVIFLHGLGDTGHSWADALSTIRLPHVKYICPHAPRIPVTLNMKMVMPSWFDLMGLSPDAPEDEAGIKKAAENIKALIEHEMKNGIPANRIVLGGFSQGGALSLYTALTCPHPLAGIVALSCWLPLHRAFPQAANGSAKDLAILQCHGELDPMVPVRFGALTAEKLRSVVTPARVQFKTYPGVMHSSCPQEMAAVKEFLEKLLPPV
RBBP9 inh: blocks human serine hydrolase RBBP9; actives 0.2% (n = 220,000); O75884; recombinant RBBP9, FP-Rh probe fluorescence polarization; inhibition, % at 7.94 µM;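 active = inhibition above the campaign mean of all tested compounds plus 3 SD, cut at about 14% in these data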
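Controls: DMSO-treated enzyme wells and wells lacking RBBP9 | Material: RBBP9 protein | Technique: Fluorescence polarization | Replication: Single well per compound, no replicates | Buffer or medium: Tris-NaCl-Pluronic buffer, pH 8.0 | Timing: 30 min compound preincubation, 45 min probe labeling, 25 °C | Read-out basis: Percent inhibition from mP, scaled between DMSO and no-protein wells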
PME-1 inh: PME-1 (human) inhibition | actives 0.53% (n = 320,000) | inhibition, % at 5.9 µM | recombinant PME-1, FP-Rh probe fluorescence polarization | Q9Y570;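 active = inhibition above the campaign mean of all compounds plus 3 SD, cut at about 26% in these data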;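 also: competitive labeling of PME-1 active site by serine hydrolase directed probe; inhibitors block probe labeling so polarization falls and inhibition rises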
Target sequence (Q9Y570 whole entry, looked up): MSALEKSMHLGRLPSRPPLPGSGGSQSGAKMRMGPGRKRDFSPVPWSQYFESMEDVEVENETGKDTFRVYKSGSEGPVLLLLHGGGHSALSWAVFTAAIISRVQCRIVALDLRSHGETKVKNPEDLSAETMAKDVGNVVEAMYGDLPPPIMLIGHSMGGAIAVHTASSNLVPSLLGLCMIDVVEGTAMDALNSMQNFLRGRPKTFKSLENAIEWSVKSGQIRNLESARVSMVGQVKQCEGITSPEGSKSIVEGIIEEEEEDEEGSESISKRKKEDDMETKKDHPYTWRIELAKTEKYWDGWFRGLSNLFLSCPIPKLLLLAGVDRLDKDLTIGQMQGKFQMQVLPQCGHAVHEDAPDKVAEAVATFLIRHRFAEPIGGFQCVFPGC
LYPLA1 inh: counter-screen for PME1 inhibitors: inhibitors of human LYPLA1. recombinant LYPLA1, FP-Rh probe fluorescence polarization. inhibition, % at 5.9 µM. actives 0.16% (n = 320,000);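 active = inhibition above the mean of all tested compounds plus 3 SD, set per campaign, cut at about 14% in these data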;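 also: inhibitors block serine hydrolase probe labeling of LYPLA1 so polarization falls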
A number is an active result.

What do the screens show for `COc1ccc(-c2nc(-c3ccccc3)c(-c3cc([N+](=O)[O-])ccc3C)[nH]2)cc1OC`?
Fam108B inh: inactive; LYPLA2 inh: inactive; RBBP9 inh: inactive; PME-1 inh: inactive; LYPLA1 inh: inactive

What do the screens show for `COc1ccc(N2CCN(C(=O)CN3C(=O)NC4(CCCCCC4)C3=O)CC2)cc1`?
LYPLA2 inh: inactive; PME-1 inh: inactive; LYPLA1 inh: inactive

Results for O=C(O)/C(CC(=O)c1ccc(Cl)cc1)=N/Nc1ccc([N+](=O)[O-])cc1[N+](=O)[O-] ?
Fam108B inh: inactive; LYPLA2 inh: inactive; PME-1 inh: 26.5; LYPLA1 inh: inactive

What do the screens show for `O=S(=O)(c1ccc(NC(=S)N2CCN(c3ccc(O)cc3)CC2)cc1)N1CCOCC1`?
Fam108B inh: inactive; LYPLA2 inh: 35.4; RBBP9 inh: inactive; PME-1 inh: inactive; LYPLA1 inh: inactive

What do the screens show for `CC1(c2ccccc2)NC(=O)N(N)C1=O` (stereo not drawn)?
Fam108B inh: inactive; LYPLA2 inh: inactive; RBBP9 inh: inactive; PME-1 inh: inactive; LYPLA1 inh: inactive

How did O=S(=O)(Cc1ccccc1)N(O)c1ccccc1 do in these assays?
Fam108B inh: inactive; LYPLA2 inh: inactive; PME-1 inh: inactive; LYPLA1 inh: inactive

How did Clc1ccccc1CSc1nncn1NC/C=C/c1ccccc1 do in these assays?
Fam108B inh: inactive; LYPLA2 inh: inactive; RBBP9 inh: inactive; PME-1 inh: inactive; LYPLA1 inh: inactive

What do the screens show for `COc1ccc(-c2cc(-c3ccc(Cl)cc3)n[nH]2)c(O)c1`?
Fam108B inh: inactive; LYPLA2 inh: inactive; PME-1 inh: 42; LYPLA1 inh: inactive

Results for CCS(=O)(=O)c1nc(S(=O)(=O)c2ccc(C)cc2)c(N2CCC(C)CC2)s1 ?
Fam108B inh: inactive; LYPLA2 inh: inactive; PME-1 inh: inactive; LYPLA1 inh: inactive

How did CC1=C(C(=O)OCc2ccccc2)C(/C=C/c2ccccc2)NC(=S)N1 (stereo not drawn) do in these assays?
Fam108B inh: inactive; LYPLA2 inh: 49.0; RBBP9 inh: inactive; PME-1 inh: inactive; LYPLA1 inh: inactive

How did COc1ccc(Nc2nnc(SC(C(=O)Nc3cc(C)ccc3C)c3ccccc3)s2)cc1 (stereo not drawn) do in these assays?
Fam108B inh: inactive; LYPLA2 inh: inactive; RBBP9 inh: inactive; PME-1 inh: inactive; LYPLA1 inh: inactive

How did O=C1c2ccccc2C(=O)c2c1cccc2N1CCCC1 do in these assays?
Fam108B inh: inactive; LYPLA2 inh: inactive; RBBP9 inh: inactive; PME-1 inh: inactive; LYPLA1 inh: inactive

Results for Cc1ccc(N(CC(O)COCc2ccco2)S(=O)(=O)c2ccc(C)cc2)cc1 (stereo not drawn) ?
Fam108B inh: inactive; LYPLA2 inh: inactive; RBBP9 inh: inactive; PME-1 inh: inactive; LYPLA1 inh: inactive

Results for COc1cccc(CNC(=O)c2cc(C3CC3)nc3c2cnn3C(C)C)c1 ?
LYPLA2 inh: inactive; PME-1 inh: inactive; LYPLA1 inh: inactive

How did CN(C)S(=O)(=O)c1ccccc1N=C=S do in these assays?
RBBP9 inh: 16.2

What do the screens show for `Cc1cc(N/N=C/c2ccccc2O)nc(-c2ccccc2O)n1`?
Fam108B inh: 19.2; LYPLA2 inh: inactive; RBBP9 inh: inactive; PME-1 inh: inactive; LYPLA1 inh: inactive

What do the screens show for `O=C(Nc1ccc(F)cc1)C1CCC(CNc2c(N3CCCCC3)c(=O)c2=O)CC1` (stereo not drawn)?
Fam108B inh: inactive; LYPLA2 inh: inactive; RBBP9 inh: inactive; PME-1 inh: inactive; LYPLA1 inh: inactive

Results for COc1ccc(O)c(/C=N/Nc2nc(C)cc(-c3ccccc3)n2)c1 ?
Fam108B inh: inactive; LYPLA2 inh: inactive; PME-1 inh: 36; LYPLA1 inh: inactive

Results for CC(C(=O)Nc1ccc(C(=O)O)c(O)c1)N1C(=O)/C(=C\c2ccco2)SC1=S (stereo not drawn) ?
Fam108B inh: 19; LYPLA2 inh: inactive; PME-1 inh: inactive; LYPLA1 inh: inactive

How did COc1ccc(-c2cc(-c3cc(OC)ccc3O)[nH]n2)cc1 do in these assays?
Fam108B inh: inactive; LYPLA2 inh: inactive; RBBP9 inh: inactive; PME-1 inh: 66; LYPLA1 inh: inactive

What do the screens show for `CCN(CC)C(=O)c1csc(Nc2cccc3ccccc23)n1`?
Fam108B inh: inactive; LYPLA2 inh: inactive; PME-1 inh: 37.3; LYPLA1 inh: inactive

What do the screens show for `COc1cc(/C=C2\CCC/C(=C\c3ccc(O)c(OC)c3)C2=O)ccc1O`?
Fam108B inh: inactive; LYPLA2 inh: inactive; PME-1 inh: 26; LYPLA1 inh: inactive

How did CCCCn1c(NC(=O)c2ccco2)c(S(=O)(=O)c2ccc(C)cc2)c2nc3ccccc3nc21 do in these assays?
RBBP9 inh: inactive

What do the screens show for `CCN(CC)CCCn1c2c(c(SCC(=O)Nc3nccs3)nc1=O)CCC2`?
Fam108B inh: inactive; LYPLA2 inh: inactive; PME-1 inh: inactive; LYPLA1 inh: inactive

What do the screens show for `Cc1ccc(C)c(N2CCN(C(=O)c3csc4ccccc34)CC2)c1`?
Fam108B inh: inactive; LYPLA2 inh: inactive; RBBP9 inh: inactive; PME-1 inh: inactive; LYPLA1 inh: inactive

Results for CN(C)c1ccc(-c2noc(C3CCN(S(=O)(=O)c4cccc(Cl)c4)CC3)n2)cc1 ?
Fam108B inh: inactive; LYPLA2 inh: inactive; RBBP9 inh: inactive; PME-1 inh: inactive; LYPLA1 inh: inactive

Results for Cc1cc(C)c2c(N)c(-c3nc4ccccc4[nH]3)sc2n1 ?
Fam108B inh: inactive; LYPLA2 inh: inactive; RBBP9 inh: inactive; PME-1 inh: 28.8; LYPLA1 inh: inactive

What do the screens show for `O=C1N=NC(=O)N1c1ccccc1`?
Fam108B inh: inactive; LYPLA2 inh: inactive; PME-1 inh: inactive; LYPLA1 inh: inactive

What do the screens show for `CCN1CCN(c2ccc(S(=O)(=O)N3CCCCC3)cc2N)CC1`?
LYPLA2 inh: inactive; PME-1 inh: inactive; LYPLA1 inh: inactive

What do the screens show for `Cc1ccc(C(=O)N2CCN(c3ccc([N+](=O)[O-])cc3-n3cccc3)CC2)cc1`?
Fam108B inh: inactive; LYPLA2 inh: inactive; RBBP9 inh: inactive; PME-1 inh: inactive; LYPLA1 inh: inactive

Results for Cc1ccc(NC2=C/C(=N\S(=O)(=O)c3cccs3)c3ccccc3C2=O)c(C)c1 ?
Fam108B inh: 18.8; LYPLA2 inh: inactive; RBBP9 inh: inactive; PME-1 inh: inactive; LYPLA1 inh: inactive

What do the screens show for `O=C(NC1CCCc2ccccc21)C1CCN(S(=O)(=O)c2ccccc2F)CC1` (stereo not drawn)?
Fam108B inh: inactive; LYPLA2 inh: inactive; RBBP9 inh: inactive; PME-1 inh: 57.6; LYPLA1 inh: inactive

How did O=C(/C(=N/N=C/c1ccc(O)c(O)c1)c1ccccc1)c1ccccc1 do in these assays?
Fam108B inh: 22.0; LYPLA2 inh: inactive; RBBP9 inh: inactive; PME-1 inh: 30.1; LYPLA1 inh: inactive

Results for O=C(Nc1cccc(S(=O)(=O)N2CCCCCC2)c1)C1CCN(C(=O)c2ccc(F)cc2)CC1 ?
Fam108B inh: inactive; LYPLA2 inh: inactive; PME-1 inh: inactive; LYPLA1 inh: inactive
